# Most compounds without a hit are left out; they make up all but 2.4% or so of the library.
# CASP6 VEID inh – caspase-6 (human) enzyme inhibition. P55212. purified caspase-6, Z-VEID-R110 cleavage fluorescence. inhibition, % at 12.5 µM. 0.53% of 350,000 active. AID 686996;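 active = mean inhibition across replicates at least about 35%, with every replicate also reaching that limit, limit read from the data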;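 note: 0% = median of neutral control wells and 100% = no fluorescence left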
# Target sequence (P55212 24-179 limits assumed): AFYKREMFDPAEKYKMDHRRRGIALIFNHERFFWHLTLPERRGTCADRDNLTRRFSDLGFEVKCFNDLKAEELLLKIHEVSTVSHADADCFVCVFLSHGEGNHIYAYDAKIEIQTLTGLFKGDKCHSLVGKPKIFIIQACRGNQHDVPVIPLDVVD
# Target sequence (P55212 194-293 limits assumed): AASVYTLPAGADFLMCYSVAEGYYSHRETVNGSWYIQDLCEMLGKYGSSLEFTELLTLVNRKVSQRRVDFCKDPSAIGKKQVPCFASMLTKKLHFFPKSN
# S100A4 inh HTS – S100A4-myosin IIA interaction inhibition. P26447. S100A4/TAMRA-MyoIIA peptide fluorescence polarization. inhibition, % at 10.7 µM. 0.14% of 360,000 active. AID 652163;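 active = mean inhibition of at least 70% across replicates, with every replicate also reaching that level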
# Target sequence (P26447 whole entry, looked up): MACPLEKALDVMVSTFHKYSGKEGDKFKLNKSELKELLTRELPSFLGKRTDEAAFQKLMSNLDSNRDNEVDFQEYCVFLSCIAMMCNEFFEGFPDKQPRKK
#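 Test system: S100A4 monomer protein; Medium: HEPES pH 7.2 with CaCl2, KCl, NaCl, DTT, Triton; Probe or stimulus: TAMRA-labelled myosin IIA heavy-chain peptide probe, 5 nM; Doses: one dose per compound; Times: polarization read 5 min after assay mix addition, stable 5–60 min; Benchmarks: neutral control DMSO, positive control TFP.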
# ARNT TACC3 PPI – ARNT/TACC3 interaction disruption; inhibition, % at 9.99 µM; 0.66% of 390,000 active; AID 623870; AlphaScreen His-ARNT PAS-B/GST-TACC3 binding, luminescence; TACC3 fragment carries E629A point mutation;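 active = mean inhibition of replicates at least 50% and at least half of replicates each reaching 50%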;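 note: 0% = complete ARNT plus TACC3 wells and 100% = ARNT alone without TACC3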
# Ecoli rRNA inh – inhibitors of bacterial rRNA selective over humanized ribosomes. E. coli WT GFP vs humanized-ribosome RFP mutants, fluorescence, 24 h; active compounds read low; DMSO median 0, no signal -100. GFP signal change (wild-type ribosome), % (no concentration beside the values). 1.6% of 350,000 active;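 active = significant combined selectivity score with lowered wild-type GFP, culture density cut under 30%, mutant RFP and density less affected; inactive = any of these conditions unmet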
# ERAP1 HTS inh – inhibitors of human ERAP1 aminopeptidase; recombinant ERAP1, Leu-AMC fluorescence, 60 min; inhibition, % at 10.7 µM; 0.15% of 340,000 active;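 active = mean replicate inhibition of at least 30%, or all replicates individually reaching that 30% level; inactive = mean below 30% and not every replicate reaching it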;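 note: 0% = neutral control wells and 100% = L-leucinethiol positive control wells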
# PGC1a acetyl inh – lowers PGC1a acetylation signal in U2OS cells | AlphaScreen anti-acetyl-lysine; with virally co-expressed GCN5 acetyltransferase | inhibition, % at 15.6 µM | 0.17% of 350,000 active | AID 651687;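 active = every replicate shows inhibition of at least 40%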;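 note: 0% = neutral control wells and 100% = positive control wells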
# AlphaScreen ctr – counter-screen for ARNT/TACC3 inhibitors: AlphaScreen artifacts. 50% of 1,200 active. shares compounds with ARNT TACC3 PPI. AC50, µM (series often up to 68 µM), without a hit: at the top dose activity change, negative = signal decrease. His-ARNT PASB-GST AlphaScreen artifact counter-screen, luminescence. AID 651705;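 active = every separate test run was called active for a drop in luminescence, with AC50 within twice the top valid dose, actives reach about 71 µM in these data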
# * hit, by the source's call; ? = inconclusive; · = no result given; + = active, no number; [ ] = remark or other dose.
SMILES,CASP6 VEID inh,S100A4 inh HTS,ARNT TACC3 PPI,Ecoli rRNA inh,ERAP1 HTS inh,PGC1a acetyl inh,AlphaScreen ctr
CC(=O)N[C@@H]1CC[C@@H](CCNC(=O)C2CCC2)O[C@@H]1CO,26.6,4.5,·,0.9,3.9,5.1,·
c1ccc(CNc2ncnc3nc[nH]c23)cc1,2.2,-4.8,-0.3,·,-1.1,?,·
Clc1ccc(CCNc2ncnc3nc[nH]c23)cc1,0.1,1.9,-7.6,-1.6,-1.9,1.4,·
O=C(Nc1ccccc1C(=O)Nc1ccccc1C(=O)O)c1ccccc1,-2.5,8.9,73.9*,-38.5,1.9,·,26.2µM*
CN(C)C(=O)[C@@H]1[C@@H](CO)[C@@H]2Cn3c(ccc(/C=C/c4ccccc4)c3=O)[C@@H]2N1C(=O)c1cccnc1,-2.9,4.0,-10.3,1.2,-1.5,·,·
CC(OC(=O)Cc1c(F)cccc1Cl)C(=O)NC1(C#N)CCCCC1 (stereo not drawn),-4.0,29.9,+,3.3,-0.2,·,-8.2%
CCCN1C[C@H](C)[C@@H](OC)CN(C)C(=O)c2cc(NC(=O)NC3CCCCC3)ccc2OC[C@H]1C,-2.1,6.4,-0.7,1.2,-1.2,·,·
O=C(Nc1ccccc1)N1CCCCN2[C@H](C1)[C@H](c1ccc(C#CC3CC3)cc1)[C@@H]2CO,-4.0,6.4,+,5.4,-0.2,10.0,-32.2%[38 µM]
CN1C[C@H](O)COC[C@H]2O[C@@H](CC(=O)NC3CCC3)CC[C@@H]21,-0.2,4.4,-7.0,4.2,0.2,7.3,·
Cc1ccccc1-n1c(SCC(=O)Nc2ccc3c(c2)OCO3)nnc1-c1ccccn1,·,·,60.7*,·,·,9.8,-30.7%
COc1ccc(CCNC(=O)CSCc2ccc(Cl)cc2)cc1OC,5.1,2.2,-4.0,-21.7,2.0,·,·
COc1cccc(C(=O)Nc2nnc(-c3cccs3)o2)c1,-2.3,-15.2,51.8*,-58.0,6.6,8.4,66.5µM*
O=C(N[C@@H]1CC[C@@H](CCn2cc(-c3ccccn3)nn2)O[C@H]1CO)c1ccc(F)cc1,-3.9,-2.6,74.6*,0.6,-5.2,2.3,46.9µM*
CC(C)NC(=O)N(C)C[C@H]1Oc2ccc(N(C)C)cc2CC(=O)N([C@@H](C)CO)C[C@@H]1C,-0.8,7.4,60.2*,2.0,3.3,4.5,9.5%[42 µM]
COC(=O)C[C@@H]1CC[C@@H](NS(=O)(=O)c2ccc(OC)cc2)[C@H](CO)O1,0.6,0.7,58.1*,2.9,0.5,-3.7,3.7%[38 µM]
NC1=NN=C(N2N=C(c3ccco3)CC2(O)C(F)(F)F)n2ncnc2C1 (stereo not drawn),3.2,1.0,72.9*,23.7,-0.3,-1.3,-22.2%
S=c1[nH]nc(-c2cc3c(s2)-c2ccccc2CC3)o1,·,·,69.7*,·,·,-0.5,-21.0%
Fc1ccc(/C=N/Nc2ncnc3nc[nH]c23)cc1F,0.9,-10.1,52.4*,-16.6,5.1,-21.3,-11.2%
COc1ccc(S(=O)(=O)N(C)C[C@H]2OCCCC[C@@H](C)Oc3ccc(N(C)C)cc3C(=O)N([C@@H](C)CO)C[C@H]2C)cc1,-3.1,2.6,12.9,-5.2,-4.7,0.6,·
COCC(=O)N1CCCCN2[C@H](CO)[C@@H](c3ccc(C#Cc4ccccc4)cc3)[C@@H]2C1,-1.3,3.0,2.4,-23.8,-1.0,2.9,·
c1cncc(-c2nc(NCCCn3ccnc3)c3ccccc3n2)c1,-1.9,2.8,63.3*,-11.8,-2.9,11.7,66.4µM*
Oc1ccc(/C=N/Nc2ncc(Br)cn2)c(O)c1,·,·,56.9*,·,·,8.9,30µM*
CC(C)CNC(=O)c1cccc(NC(=O)CSc2ccccc2)c1,·,·,-7.9,·,·,·,·
Cc1cc(NC(=O)CS(=O)(=O)c2cn(Cc3ccccc3Cl)c3ccccc23)no1,·,·,1.7,·,·,-5.6,·
C/C(=N\NC(=O)C(c1ccccc1)c1ccccc1)c1ccc(O)cc1,-6.8,-0.7,59.6*,4.0,-1.9,·,-14.7%
SMILES,CASP6 VEID inh,S100A4 inh HTS,ARNT TACC3 PPI,Ecoli rRNA inh,ERAP1 HTS inh,PGC1a acetyl inh,AlphaScreen ctr
O=C(O)Cc1ccccc1C(=O)O,·,·,-1.5,·,·,·,·
COc1cccc(S(=O)(=O)Nc2ccc3c(c2)[C@@H]2C[C@@H](CC(=O)N4CCCCC4)O[C@@H](CO)[C@@H]2O3)c1,-0.1,-9.8,5.9,-1.6,-2.3,-3.9,·
Cc1ccc2c(c1)c1c(n2CC(O)CN2CCCCC2C)CCCC1 (stereo not drawn),-3.2,0.4,10.3,-11.9,-1.2,0.0,·
CO[C@@H]1CN(C)C(=O)c2ccc(NS(C)(=O)=O)cc2OC[C@H](C)N(CCC(F)(F)F)C[C@H]1C,-7.2,-1.9,8.7,-0.7,0.9,4.0,·
CCOC(=O)c1cnc(-n2[nH]c(C)cc2=O)[nH]c1=O,22.1,-5.0,69.8*,7.6,1.1,5.6,12.7µM*
O=C(CSc1n[nH]c(-c2ccccn2)n1)Nc1ccc(F)cc1,-0.2,6.1,69.8*,-31.3,-2.9,·,10.6µM*
COc1ccccc1NC(=O)N1CC(=O)N2[C@@H](CO)[C@@H](c3ccc(C#CC4CC4)cc3)[C@@H]2C1,-0.1,2.5,·,1.1,0.1,-2.2,·
CCOc1ccc2c(c1)C(N(CCN1CCOCC1)C(=O)Nc1ccccc1)CC(C)(C)O2 (stereo not drawn),0.3,4.7,57.5*,5.5,·,0.2,-7.8%
O=C(N[C@@H]1CC[C@H](CCn2cc(-c3ccccn3)nn2)O[C@@H]1CO)c1ccncc1,-1.2,-1.3,65.8*,-4.3,0.0,6.0,32.6µM*
CO[C@H]1CN(C)C(=O)c2cc(NS(=O)(=O)CC(F)(F)F)ccc2OC[C@H](C)N(Cc2nccs2)C[C@@H]1C,·,·,-1.1,0.9,·,-2.3,·
O=C(N/N=C/c1sc2ccccc2c1O)c1cccc2ccccc12,·,·,55.0*,·,·,·,68.9µM*
CCN(CC)CCOC(=O)/C=C/c1ccccc1,4.4,-0.6,-1.3,8.8,-2.3,·,·
C[C@@H]1CCCCO[C@H](CN(C)C(=O)c2ccccc2)[C@@H](C)CN([C@@H](C)CO)C(=O)c2cc(NC(=O)c3ccncc3)ccc2O1,1.0,1.1,8.8,-3.4,-0.5,1.8,·
Cc1ccccc1-c1ccc([C@@H]2[C@H](CO)N3C(=O)CN(C(=O)c4cccnc4)C[C@@H]23)cc1,·,·,·,-1.4,·,·,·
C[C@@H]1CN([C@H](C)CO)C(=O)Cc2cc(NC(=O)Nc3ccc(F)cc3)ccc2O[C@@H]1CN(C)Cc1ccncc1,0.2,-3.2,7.2,-10.4,-0.6,-0.4,·
C[C@@H]1CN([C@H](C)CO)C(=O)Cc2cc(N(C)C)ccc2O[C@H]1CN(C)Cc1ccc(Oc2ccccc2)cc1,-0.3,4.1,52.4*,-33.9,0.0,-2.2,15.4µM*
O=C(CN1CC(=O)Oc2ccccc21)NCc1ccco1,·,·,61.3*,·,·,-12.0,19.3µM*
COc1ccc(C2C(C#N)=C(N)Oc3c2ccc2cccnc32)cc1OC (stereo not drawn),-5.4,1.6,61.8*,-10.9,9.8,1.7,-26.2%

# Screening results (PubChem BioAssay)
